Experimental data from ChEMBL document CHEMBL1126705, “16 beta-([18F]fluoro)estrogens: systematic investigation of a new series of fluorine-18-labeled estrogens as potential imaging agents for estrogen-receptor-positive breast tumors” (J Med Chem, 1993).

Experiments:
[1] = biological target: T1, Estrogen receptor (Rattus norvegicus) (UniProt P06211+Q62986)
Rattus norvegicus [2] = experiment: Tested in vivo for the biodistribution in rat ovaries at 1 hour after intravenous dose of 100 microCi of the drug and 15 ug of estradiol; type: ADME, organism-based, Female gonad
Procedure, shortened: (§1)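 Immature (25-day-old) female Sprague-Dawley rats, ether-anesthetized, given the fluorine-18-labeled estrogen by femoral vein injection in 10% ethanol saline. […] Other groups were killed by decapitation at 1 or 3 h. Blood and organs were weighed and gamma-counted. Data are % injected dose/g, mean ± SD, typically n = 5 per group.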

[3] = biological target: T1, Estrogen receptor (Rattus norvegicus); remark: listed apart in the source
Rattus norvegicus [4] = experiment: Tested in vivo for the biodistribution in rat liver after 3 hours following an intravenous dose of 100 microCi of drug in 10%ethanol saline; type: ADME, organism-based
Procedure, shortened: as §1

[5] = biological target: T2, Sex hormone-binding globulin (Homo sapiens) (UniProt P04278); experiment: Relative binding affinity against sex steroid binding protein (SBP)
T2 sequence (whole entry): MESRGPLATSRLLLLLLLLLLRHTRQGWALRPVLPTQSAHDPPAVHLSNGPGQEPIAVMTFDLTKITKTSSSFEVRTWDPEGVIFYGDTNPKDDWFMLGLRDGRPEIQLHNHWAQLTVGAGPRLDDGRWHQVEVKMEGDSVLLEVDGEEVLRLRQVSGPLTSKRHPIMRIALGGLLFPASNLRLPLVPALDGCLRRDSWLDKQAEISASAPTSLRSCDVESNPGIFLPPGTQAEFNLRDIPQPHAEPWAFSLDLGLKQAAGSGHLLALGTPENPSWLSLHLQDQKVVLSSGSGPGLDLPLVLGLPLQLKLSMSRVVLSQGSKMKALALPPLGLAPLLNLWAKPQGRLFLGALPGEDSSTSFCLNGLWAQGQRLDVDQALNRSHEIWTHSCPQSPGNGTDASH

Rattus norvegicus [6] = experiment: Tested in vivo for the biodistribution in rat uterus/muscle at 1 hour after intravenous dose of 100 microCi of drug in 10%ethanol saline; type: ADME, organism-based, Muscle tissue
Procedure, shortened: (§2)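 Female Sprague-Dawley rats, 25 days old (~40–53 g), ether-anesthetized, given the 18F-labeled estrogen iv via femoral vein in 10% ethanol saline. […] Others were sacrificed by decapitation at 1 or 3 h. Blood and organs were excised, weighed and gamma counted as % injected dose/g, mean ± SD, typically n = 5 (4–6).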

Rattus norvegicus [7] = experiment: Tested in vivo for the biodistribution in rat muscle after 3 hours following an intravenous dose of 100 microCi of drug in 10%ethanol saline; type: ADME, organism-based, Muscle tissue
Procedure, shortened: as §1

Rattus norvegicus [8] = experiment: Tested in vivo for the biodistribution in rat uterus/blood at 1 hour after intravenous dose of 100 microCi of drug in 10%ethanol saline; type: ADME, organism-based
Procedure, shortened: as §2

Rattus norvegicus [9] = experiment: Tested in vivo for the biodistribution in blood of female rat at 1 hour after intravenous dose of 100 microCi of the drug and 15 u g of estradiol; type: ADME, organism-based
Rattus norvegicus [10] = experiment: Tested in vivo for the biodistribution in rat uterus at 1 hour after intravenous dose of 100 microCi of drug in 10%ethanol saline; type: ADME, organism-based
Procedure, shortened: as §1

[11] = Partition coefficient (logP); type: physicochemical; conditions: octanol/water
Procedure, shortened: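 Octanol/water log P estimated from log k'w measured by reversed-phase HPLC (Minick method) on a C8 silica column.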

Rattus norvegicus [12] = experiment: Tested in vivo for the biodistribution in rat bone after 3 hours following an intravenous dose of 100 microCi of drug in 10%ethanol saline; type: ADME, organism-based, Bone element
Procedure, shortened: (§3)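 Ether-anesthetized 25-day-old female Sprague-Dawley rats (~40–53 g) got the [18F] tracer in 10% ethanol saline via femoral vein. Rats were decapitated at 1 or 3 h, and blood and organs were weighed and gamma-counted. Values are % injected dose/g as mean ± SD, n = 5 per time point.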

Rattus norvegicus [13] = experiment: Tested in vivo for the biodistribution in rat uterus/blood at 1 hour after intravenous dose of 100 microCi of the drug and 15 ug of estradiol; type: ADME, organism-based
Procedure, shortened: as §2

Rattus norvegicus [14] = experiment: Tested in vivo for the biodistribution in rat fat at 1 hour after intravenous dose of 100 microCi of drug in 10%ethanol saline; type: ADME, organism-based, Adipose tissue
Procedure, shortened: as §3

Rattus norvegicus [15] = experiment: Tested in vivo for the biodistribution in rat fat after 3 hours following an intravenous dose of 100 microCi of drug in 10%ethanol saline; type: ADME, organism-based, Adipose tissue
Procedure, shortened: as §3

Rattus norvegicus [16] = experiment: Tested in vivo for the biodistribution in rat uterus/muscle at 1 hour after intravenous dose of 100 microCi of the drug and 15 ug of estradiol; type: ADME, organism-based, Muscle tissue
Procedure, shortened: as §2

Rattus norvegicus [17] = experiment: Tested in vivo for the biodistribution in rat kidney at 1 hour after intravenous dose of 100 microCi of the drug and 15 u g of estradiol; type: ADME, organism-based
[18] = biological target: T3, Alpha-fetoprotein (Rattus norvegicus) (UniProt P02773); experiment: Relative binding affinity for Alphafetoprotein
T3 sequence (whole entry): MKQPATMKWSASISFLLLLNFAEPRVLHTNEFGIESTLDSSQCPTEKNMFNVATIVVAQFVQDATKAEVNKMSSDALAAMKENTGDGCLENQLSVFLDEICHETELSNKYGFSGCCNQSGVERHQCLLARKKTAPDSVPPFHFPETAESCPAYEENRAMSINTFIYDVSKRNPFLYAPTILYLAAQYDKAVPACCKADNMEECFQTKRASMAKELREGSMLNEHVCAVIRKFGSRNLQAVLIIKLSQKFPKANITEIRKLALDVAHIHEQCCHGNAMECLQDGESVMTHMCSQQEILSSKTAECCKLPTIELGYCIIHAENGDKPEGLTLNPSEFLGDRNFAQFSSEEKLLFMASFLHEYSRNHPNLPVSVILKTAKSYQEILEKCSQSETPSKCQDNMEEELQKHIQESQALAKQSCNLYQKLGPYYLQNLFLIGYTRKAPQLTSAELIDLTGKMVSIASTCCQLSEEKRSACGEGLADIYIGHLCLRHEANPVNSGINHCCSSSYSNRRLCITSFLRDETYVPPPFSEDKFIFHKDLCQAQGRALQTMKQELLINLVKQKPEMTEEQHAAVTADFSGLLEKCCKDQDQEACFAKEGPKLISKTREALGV

Rattus norvegicus [19] = experiment: Tested in vivo for the biodistribution in blood of female rat at 1 hour after intravenous dose of 100 microCi of drug in 10%ethanol saline; type: ADME, organism-based
Procedure, shortened: as §3

Rattus norvegicus [20] = experiment: Tested in vivo for the biodistribution in rat kidney at 1 hour after intravenous dose of 100 microCi of drug in 10%ethanol saline; type: ADME, organism-based
Procedure, shortened: as §3

Rattus norvegicus [21] = experiment: Tested in vivo for the biodistribution in rat muscle at 1 hour after intravenous dose of 100 microCi of drug in 10%ethanol saline; type: ADME, organism-based, Muscle tissue
Procedure, shortened: as §1

Rattus norvegicus [22] = experiment: Tested in vivo for the biodistribution in rat bone at 1 hour after intravenous dose of 100 microCi of drug in 10%ethanol saline; type: ADME, organism-based, Bone element
Procedure, shortened: as §3

Rattus norvegicus [23] = experiment: Tested in vivo for the biodistribution in rat ovaries after 3 hours following an intravenous dose of 100 microCi of drug in 10%ethanol saline; type: ADME, organism-based, Female gonad
Procedure, shortened: as §1

Rattus norvegicus [24] = experiment: Tested in vivo for the biodistribution in rat bone at 1 hour after intravenous dose of 100 microCi of the drug and 15 ug of estradiol; type: ADME, organism-based, Bone element
Rattus norvegicus [25] = experiment: Tested in vivo for the biodistribution in rat kidney after 3 hours following an intravenous dose of 100 microCi of drug in 10%ethanol saline; type: ADME, organism-based
Procedure, shortened: as §3

Rattus norvegicus [26] = experiment: Tested in vivo for the biodistribution in rat liver at 1 hour after intravenous dose of 100 microCi of the drug and 15 u g of estradiol; type: ADME, organism-based
Procedure, shortened: as §1

Rattus norvegicus [27] = experiment: Tested in vivo for the biodistribution in rat fat at 1 hour after intravenous dose of 100 microCi of the drug and 15 ug of estradiol; type: ADME, organism-based, Adipose tissue
Rattus norvegicus [28] = experiment: Tested in vivo for the biodistribution in rat uterus at 1 hour after intravenous dose of 100 microCi of the drug and 15 micro g of estradiol; type: ADME, organism-based
Procedure, shortened: as §1

Rattus norvegicus [29] = experiment: Tested in vivo for the biodistribution in rat uterus/muscle after 3 hours following an intravenous dose of 100 microCi of drug in 10%ethanol saline; type: ADME, organism-based, Muscle tissue
Procedure, shortened: as §2

Rattus norvegicus [30] = experiment: Tested in vivo for the biodistribution in rat ovaries at 1 hour after intravenous dose of 100 microCi of drug in 10%ethanol saline; type: ADME, organism-based, Female gonad
Procedure, shortened: as §1

Rattus norvegicus [31] = experiment: Tested in vivo for the biodistribution in blood of female rat after 3 hours following an intravenous dose of 100 microCi of drug in 10%ethanol saline; type: ADME, organism-based
Procedure, shortened: as §3

Rattus norvegicus [32] = experiment: Tested in vivo for the biodistribution in rat uterus/blood after 3 hours following an intravenous dose of 100 microCi of drug in 10%ethanol saline; type: ADME, organism-based
Procedure, shortened: as §2

Rattus norvegicus [33] = experiment: Tested in vivo for the biodistribution in rat liver at 1 hour after intravenous dose of 100 microCi of drug in 10%ethanol saline; type: ADME, organism-based
Procedure, shortened: as §1

Rattus norvegicus [34] = experiment: Tested in vivo for the biodistribution in rat muscle at 1 hour after intravenous dose of 100 microCi of the drug and 15 ug of estradiol; type: ADME, organism-based, Muscle tissue
Procedure, shortened: as §1

Rattus norvegicus [35] = experiment: Tested in vivo for the biodistribution in rat uterus after 3 hours following an intravenous dose of 100 microCi of drug in 10%ethanol saline; type: ADME, organism-based
Procedure, shortened: as §1

SMILES: C#C[C@]1(O)[C@@H](F)C[C@H]2[C@@H]3CCc4cc(O)ccc4[C@H]3CC[C@@]21C
- BSI [1]: 27
- Injected (Rattus norvegicus [2]): 0.863%
- NSB [3]: 1.04
- Injected (Rattus norvegicus [4]): 2.204%
- relative binding affinity (RBA) [5]: 0.589
- Injected (Rattus norvegicus [6]): 24.42%
- Injected (Rattus norvegicus [7]): 0.133%
- Injected (Rattus norvegicus [8]): 16.87%
- Injected (Rattus norvegicus [9]): 0.576%
- Injected (Rattus norvegicus [10]): 7.466%
- logP [11]: 3.3
- Injected (Rattus norvegicus [12]): 0.557%
- Injected (Rattus norvegicus [13]): 0.92%
- Injected (Rattus norvegicus [14]): 0.337%
- Injected (Rattus norvegicus [15]): 0.122%
- Injected (Rattus norvegicus [16]): 2.424%
- Injected (Rattus norvegicus [17]): 0.752%
- relative binding affinity (RBA) [18]: 22
- Injected (Rattus norvegicus [19]): 0.449%
- Injected (Rattus norvegicus [20]): 0.906%
- Injected (Rattus norvegicus [21]): 0.307%
- Injected (Rattus norvegicus [22]): 0.608%
- Injected (Rattus norvegicus [23]): 1.274%
- Injected (Rattus norvegicus [24]): 0.635%
- Injected (Rattus norvegicus [25]): 0.376%
- Injected (Rattus norvegicus [26]): 2.412%
- Injected (Rattus norvegicus [27]): 0.206%
- Injected (Rattus norvegicus [28]): 0.533%
- Injected (Rattus norvegicus [29]): 32.37%
- Injected (Rattus norvegicus [30]): 2.159%
- Injected (Rattus norvegicus [31]): 0.358%
- Injected (Rattus norvegicus [32]): 12.21%
- Injected (Rattus norvegicus [33]): 2.249%
- Injected (Rattus norvegicus [34]): 0.22%
- Injected (Rattus norvegicus [35]): 4.31%
